Measurements: ChEMBL document CHEMBL2385063, “Identification of 2-(2-(1-naphthoyl)-8-fluoro-3,4-dihydro-1H-pyrido[4,3-b]indol-5(2H)-yl)acetic acid (setipiprant/ACT-129968), a potent, selective, and orally bioavailable chemoattractant receptor-homologous molecule expressed on Th2 cells (CRTH2) antagonist” (J Med Chem, 2013)
In brackets after ≈: the same amount, converted by molar mass. Activity calls are given as the source filed them. No cut-off for these calls is given here.

Biological target: Cytochrome P450 2D6 (Homo sapiens, UniProt P10635)
Assay: Inhibition of CYP2D6 in human liver microsomes assessed as dextromethorphan O-demethylation by LC-MS/MS analysis
Type: ADME, Microsome
Details: not given

Cytochrome P450 2D6, sequence (P10635 whole entry): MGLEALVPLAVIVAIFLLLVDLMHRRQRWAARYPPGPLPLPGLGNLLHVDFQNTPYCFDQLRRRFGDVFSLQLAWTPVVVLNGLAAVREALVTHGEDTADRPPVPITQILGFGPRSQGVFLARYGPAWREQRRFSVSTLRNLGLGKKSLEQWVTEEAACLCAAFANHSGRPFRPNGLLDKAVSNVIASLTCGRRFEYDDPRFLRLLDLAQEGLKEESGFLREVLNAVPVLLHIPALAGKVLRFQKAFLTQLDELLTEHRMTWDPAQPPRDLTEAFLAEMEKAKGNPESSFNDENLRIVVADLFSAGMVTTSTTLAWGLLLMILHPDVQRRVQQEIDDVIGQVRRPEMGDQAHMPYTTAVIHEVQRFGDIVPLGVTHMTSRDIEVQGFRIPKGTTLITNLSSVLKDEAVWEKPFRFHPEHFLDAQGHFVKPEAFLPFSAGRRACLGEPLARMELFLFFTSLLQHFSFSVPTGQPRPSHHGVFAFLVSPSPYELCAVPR

IC50 [nM] | Structure (SMILES)
> 50000 | O=C(O)Cn1c2c(c3cc(F)ccc31)CN(C(=O)Cc1c[nH]c3ccccc13)CC2

Biological target: T1, Prostaglandin D2 receptor 2 (Homo sapiens) (UniProt Q9Y5Y4)
T1 sequence (whole entry): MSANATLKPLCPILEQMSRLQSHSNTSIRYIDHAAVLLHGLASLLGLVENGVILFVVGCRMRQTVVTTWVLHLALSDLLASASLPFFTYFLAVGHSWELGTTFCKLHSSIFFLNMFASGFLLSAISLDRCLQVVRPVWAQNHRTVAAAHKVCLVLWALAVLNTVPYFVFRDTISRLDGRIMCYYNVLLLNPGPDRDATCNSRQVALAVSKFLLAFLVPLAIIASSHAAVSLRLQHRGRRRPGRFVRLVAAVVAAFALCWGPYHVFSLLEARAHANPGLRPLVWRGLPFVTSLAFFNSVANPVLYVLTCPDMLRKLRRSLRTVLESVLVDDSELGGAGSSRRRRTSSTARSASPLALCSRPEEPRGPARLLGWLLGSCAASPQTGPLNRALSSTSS
Assay: Selectivity factor, ratio of IC50 for recombinant human CRTH2 receptor in presence of human serum albumin to IC50 for recombinant human CRTH2 receptor in absence of human serum albumin
Details: not given
In short: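 Competitive [³H]PGD₂ (2.5 nM) displacement on membranes from HEK-293 cells stably expressing hCRTh2. Buffer C was 50 mM Tris, pH 7.4, 100 mM NaCl, 1 mM EDTA and 0.1% BSA, run with or without 0.5% HSA. Membrane was 80 μg protein/well, incubated 90 min at room temperature, then filtered and counted by scintillation. Nonspecific binding was taken with 10 μM PGD₂. f_HSA = IC₅₀(HSA)/IC₅₀(buffer).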

Ratio IC50 | Structure (SMILES)
3 | O=C(O)Cn1c2c(c3cc(F)ccc31)CN(C(=O)CCc1cccc3ccccc13)CC2
6 | O=C(O)Cn1c2c(c3cc(C(F)(F)F)ccc31)CN(C(=O)c1ccccc1)CC2
16 | O=C(O)Cn1c2c(c3cc(Cl)ccc31)CN(C(=O)c1cccc3ccccc13)CC2
7 | O=C(O)Cn1c2c(c3cc(F)ccc31)CN(C(=O)Cc1c[nH]c3ccccc13)CC2

Biological target: T2, Chemoattractant receptor-homologous molecule expressed on Th2 cells (Cavia porcellus) (UniProt Q56D28)
T2 sequence (whole entry): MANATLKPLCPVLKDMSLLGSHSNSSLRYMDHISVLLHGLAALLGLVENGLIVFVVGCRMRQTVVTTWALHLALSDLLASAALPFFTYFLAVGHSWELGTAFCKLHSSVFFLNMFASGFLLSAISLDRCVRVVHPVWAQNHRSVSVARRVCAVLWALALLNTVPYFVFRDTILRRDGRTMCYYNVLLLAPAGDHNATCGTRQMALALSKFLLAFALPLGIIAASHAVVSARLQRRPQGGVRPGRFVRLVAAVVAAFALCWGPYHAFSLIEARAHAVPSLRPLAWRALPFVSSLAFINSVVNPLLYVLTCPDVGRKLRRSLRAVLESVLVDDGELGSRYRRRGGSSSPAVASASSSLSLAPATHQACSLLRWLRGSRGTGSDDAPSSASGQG
Assay: Antagonist activity at guinea pig CRTH2 receptor assessed as inhibition of calcium flux by cell-based FLIPR assay
Type: functional
Details: not given

inhibition | Structure (SMILES)
Active | O=C(O)Cn1c2c(c3cc(F)ccc31)CN(C(=O)CCc1cccc3ccccc13)CC2
Active | O=C(O)Cn1c2c(c3cc(C(F)(F)F)ccc31)CN(C(=O)c1ccccc1)CC2
Active | O=C(O)Cn1c2c(c3cc(Cl)ccc31)CN(C(=O)c1cccc3ccccc13)CC2
Active | O=C(O)Cn1c2c(c3cc(F)ccc31)CN(C(=O)Cc1c[nH]c3ccccc13)CC2

Tested on: not listed separately
Assay: Solubility of the compound in aqueous buffer at pH 4
Type: physicochemical
Details: not given
In short: (§1)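 Compound was stirred in water, 60 mM citrate buffer pH 4 or 70 mM phosphate buffer pH 7 at 300 rpm, 25 °C, for 24 h. The mixture was filtered, and the filtrate concentration was measured by HPLC-UV at 250 nm against a calibration curve.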

solubility [µg/mL] | Structure (SMILES)
115 (≈ 284 µM) | O=C(O)Cn1c2c(c3cc(F)ccc31)CN(C(=O)Cc1c[nH]c3ccccc13)CC2

Tested on: not listed separately
Assay: n-octanol-KH2PO4-Na2HPO4 buffer partition coefficient, log D of the compound at pH 7.4 by shake flask method
Type: physicochemical
Details: not given

logD | Structure (SMILES)
-0.3 | O=C(O)Cn1c2c(c3cc(F)ccc31)CN(C(=O)Cc1c[nH]c3ccccc13)CC2

Tested on: not listed separately
Assay: Elimination half life in human plasma at 1 mM by HR-LC-MS analysis
Type: ADME, cell-free
Details: read-out: beta t1/2

half-life [h] | Structure (SMILES)
> 4 | O=C(O)Cn1c2c(c3cc(F)ccc31)CN(C(=O)Cc1c[nH]c3ccccc13)CC2

Tested on: not listed separately
Assay: Intrinsic clearance in rat liver microsomes measured per mg of protein at 1 uM by LC/MS-MS analysis
Type: ADME, Microsome
Details: read-out: CLH

microsomal CLint at 1 µM [µL/min/mg] | Structure (SMILES)
23 | O=C(O)Cn1c2c(c3cc(F)ccc31)CN(C(=O)Cc1c[nH]c3ccccc13)CC2

Tested on: not listed separately
Assay: Half life in simulated gastric fluid at 2 uM by LC-MS analysis
Type: physicochemical
Details: not given
In short: (§2)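 Compounds were incubated in simulated gastric fluid for 1 h or simulated intestinal fluid for 4 h. Unchanged parent was quantified by LC-MS.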

half-life at 2 µM [h] | Structure (SMILES)
> 1 | O=C(O)Cn1c2c(c3cc(F)ccc31)CN(C(=O)Cc1c[nH]c3ccccc13)CC2

Tested on: not listed separately
Assay: Intrinsic clearance in human liver microsomes measured per mg of protein at 1 uM by LC/MS-MS analysis
Type: ADME, Microsome
Details: read-out: CLH

microsomal CLint at 1 µM [µL/min/mg] | Structure (SMILES)
< 4 | O=C(O)Cn1c2c(c3cc(F)ccc31)CN(C(=O)Cc1c[nH]c3ccccc13)CC2

Biological target: T3, Prostaglandin D2 receptor 2 (Mus musculus) (UniProt Q9Z2J6)
T3 sequence (whole entry): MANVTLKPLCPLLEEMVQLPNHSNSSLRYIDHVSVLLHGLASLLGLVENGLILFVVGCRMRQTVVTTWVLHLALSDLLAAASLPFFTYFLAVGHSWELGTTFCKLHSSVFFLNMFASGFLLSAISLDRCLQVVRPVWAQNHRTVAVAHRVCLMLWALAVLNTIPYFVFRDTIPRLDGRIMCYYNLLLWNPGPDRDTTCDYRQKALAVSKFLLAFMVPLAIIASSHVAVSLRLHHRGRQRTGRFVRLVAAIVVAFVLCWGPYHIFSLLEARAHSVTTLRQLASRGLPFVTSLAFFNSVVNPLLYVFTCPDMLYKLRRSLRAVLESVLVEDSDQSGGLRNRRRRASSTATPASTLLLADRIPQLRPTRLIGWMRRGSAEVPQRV
Assay: Antagonist activity at mouse CRTH2 receptor assessed as inhibition of calcium flux by cell-based FLIPR assay
Type: functional
Details: not given

inhibition | Structure (SMILES)
Active | O=C(O)Cn1c2c(c3cc(F)ccc31)CN(C(=O)CCc1cccc3ccccc13)CC2
Active | O=C(O)Cn1c2c(c3cc(C(F)(F)F)ccc31)CN(C(=O)c1ccccc1)CC2
Active | O=C(O)Cn1c2c(c3cc(Cl)ccc31)CN(C(=O)c1cccc3ccccc13)CC2
Active | O=C(O)Cn1c2c(c3cc(F)ccc31)CN(C(=O)Cc1c[nH]c3ccccc13)CC2

Tested on: not listed separately
Assay: Elimination half life in Sprague-Dawley rat plasma at 1 mM by HR-LC-MS analysis
Type: ADME, cell-free
Details: read-out: beta t1/2

half-life [h] | Structure (SMILES)
> 4 | O=C(O)Cn1c2c(c3cc(F)ccc31)CN(C(=O)Cc1c[nH]c3ccccc13)CC2

Biological target: Cytochrome P450 2C9 (Homo sapiens, UniProt P11712)
Assay: Inhibition of CYP2C9 in human liver microsomes assessed as diclofenac 4'-hydroxylation by LC-MS/MS analysis
Type: ADME, Microsome
Details: not given

Cytochrome P450 2C9, sequence (P11712 whole entry): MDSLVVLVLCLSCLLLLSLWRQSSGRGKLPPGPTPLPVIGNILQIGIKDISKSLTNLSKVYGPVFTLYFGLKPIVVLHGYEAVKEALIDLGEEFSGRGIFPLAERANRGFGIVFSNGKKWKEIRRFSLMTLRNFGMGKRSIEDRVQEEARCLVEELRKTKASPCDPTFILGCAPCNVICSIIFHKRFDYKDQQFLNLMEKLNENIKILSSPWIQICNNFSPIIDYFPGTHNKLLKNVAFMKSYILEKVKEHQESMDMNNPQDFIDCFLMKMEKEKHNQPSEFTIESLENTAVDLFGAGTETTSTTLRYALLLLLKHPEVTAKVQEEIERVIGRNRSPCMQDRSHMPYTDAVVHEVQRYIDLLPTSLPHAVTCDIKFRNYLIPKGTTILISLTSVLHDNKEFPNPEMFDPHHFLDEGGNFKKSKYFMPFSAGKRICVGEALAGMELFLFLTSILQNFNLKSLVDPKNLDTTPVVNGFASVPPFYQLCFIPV

IC50 [nM] | Structure (SMILES)
> 50000 | O=C(O)Cn1c2c(c3cc(F)ccc31)CN(C(=O)Cc1c[nH]c3ccccc13)CC2

Tested on: not listed separately
Assay: Solubility of the compound in aqueous buffer at pH 7
Type: physicochemical
Details: not given
In short: as §1

solubility [µg/mL] | Structure (SMILES)
800 (≈ 1970 µM) | O=C(O)Cn1c2c(c3cc(F)ccc31)CN(C(=O)Cc1c[nH]c3ccccc13)CC2

Tested on: not listed separately
Assay: Half life in simulated intestinal fluid at 2 uM by LC-MS analysis
Type: physicochemical
Details: not given
In short: as §2

half-life at 2 µM [h] | Structure (SMILES)
> 4 | O=C(O)Cn1c2c(c3cc(F)ccc31)CN(C(=O)Cc1c[nH]c3ccccc13)CC2

Biological target: T4, Prostaglandin D2 receptor 2 (Homo sapiens, UniProt Q9Y5Y4)
T4 sequence (Q9Y5Y4 whole entry): T1 sequence (whole entry)
Assay: Antagonist activity at CRTH2 receptor in human eosinophils assessed as inhibition of PGD2-induced cell shape change incubated for 1 hr prior to PGD2 induction measured after 5 mins by FACS flow cytometric analysis in presence of human plasma
Details: in the assay text read “incubated for 10 mins” for “incubated for 1 hr”
In short: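 Polymorphonuclear cells isolated from healthy-donor blood on a Polymorphprep gradient (500g, 30 min), erythrocytes lysed hypotonically. Cells stained 1 h with CD49d-APC, mixed with human plasma, preincubated with antagonist, then stimulated with 15 nM PGD2 for 5 min at 37 °C. Fixed in cold 1% paraformaldehyde. Eosinophils gated by CD49d/SSC; activation read as % cells with raised forward scatter.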

IC50 [nM] | Structure (SMILES)
50 | O=C(O)Cn1c2c(c3cc(F)ccc31)CN(C(=O)Cc1c[nH]c3ccccc13)CC2

Biological target: T4, Prostaglandin D2 receptor 2
Assay: Antagonist activity at CRTH2 receptor in human eosinophils assessed as inhibition of PGD2-induced cell shape change incubated for 10 mins prior to PGD2 induction measured after 5 mins by FACS flow cytometric analysis in presence of human plasma
Details: not given

IC50 [nM] | Structure (SMILES)
210 | O=C(O)Cn1c2c(c3cc(F)ccc31)CN(C(=O)CCc1cccc3ccccc13)CC2
130 | O=C(O)Cn1c2c(c3cc(C(F)(F)F)ccc31)CN(C(=O)c1ccccc1)CC2
100 | O=C(O)Cn1c2c(c3cc(Cl)ccc31)CN(C(=O)c1cccc3ccccc13)CC2

Tested on: not listed separately
Assay: Protein binding in plasma (unknown origin)
Type: ADME, cell-free
Details: read-out: PPB

fraction unbound | Structure (SMILES)
< 0.03 | O=C(O)Cn1c2c(c3cc(F)ccc31)CN(C(=O)CCc1cccc3ccccc13)CC2
< 0.03 | O=C(O)Cn1c2c(c3cc(C(F)(F)F)ccc31)CN(C(=O)c1ccccc1)CC2
< 0.03 | O=C(O)Cn1c2c(c3cc(Cl)ccc31)CN(C(=O)c1cccc3ccccc13)CC2
< 0.03 | O=C(O)Cn1c2c(c3cc(F)ccc31)CN(C(=O)Cc1c[nH]c3ccccc13)CC2

Biological target: Cytochrome P450 3A4 (Homo sapiens, UniProt P08684)
Assay: Inhibition of CYP3A4 in human liver microsomes assessed as midazolam-1'-hydroxylation by LC-MS/MS analysis
Type: ADME, Microsome
Details: not given

Cytochrome P450 3A4, sequence (P08684 whole entry): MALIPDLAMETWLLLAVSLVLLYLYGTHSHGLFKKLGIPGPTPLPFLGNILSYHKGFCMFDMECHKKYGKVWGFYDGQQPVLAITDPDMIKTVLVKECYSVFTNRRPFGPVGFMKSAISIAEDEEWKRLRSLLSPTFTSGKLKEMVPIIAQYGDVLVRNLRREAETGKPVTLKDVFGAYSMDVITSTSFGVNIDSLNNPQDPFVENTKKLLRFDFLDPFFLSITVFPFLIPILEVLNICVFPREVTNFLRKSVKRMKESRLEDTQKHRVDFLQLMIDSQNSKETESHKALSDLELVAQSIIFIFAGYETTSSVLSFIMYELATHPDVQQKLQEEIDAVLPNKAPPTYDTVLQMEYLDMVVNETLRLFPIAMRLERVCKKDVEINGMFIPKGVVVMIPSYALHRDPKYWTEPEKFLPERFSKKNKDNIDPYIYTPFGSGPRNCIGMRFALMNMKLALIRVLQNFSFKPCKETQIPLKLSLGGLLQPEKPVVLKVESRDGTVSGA

IC50 [nM] | Structure (SMILES)
> 50000 | O=C(O)Cn1c2c(c3cc(F)ccc31)CN(C(=O)Cc1c[nH]c3ccccc13)CC2
